{
  "source": "PubChem BioAssay AID624016",
  "about": "(Broad Institute, 2012)",
  "note": "Calls of active or inactive are those of the source.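 How the source made its calls: active means fitted curve reaching 35% inhibition at both 405 and 600 nm absorbance, in duplicate, within twice the top valid dose; inactive means the rest, including signal rising instead of falling.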",
  "data": [
    {"tested_on": "not listed separately", "assay": "bacterial growth inhibition with EDDHA chelator – absorbance 405 nm, dry powder, set 4, dose response (AID 624016)", "conditions": "P. aeruginosa + EDDHA, pyoverdine absorbance 405 nm, 24-30 h; at 16 µM (top of the series)", "how_it_was_run": "(§1)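 test system = P. aeruginosa ATCC 15692 cells | schedule = 24-30 h exposure at 37 °C | measured by = absorbance 405 nm, pyoverdine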", "values": [
      {"molecule": "Cc1ccc(C(C#N)c2ccccc2OC(F)(F)F)nc1C#N", "note": "(configuration not stated)", "activity change, negative = inhibition": "-24.9% (inactive)"}
    ]},
    {"tested_on": "not listed separately", "assay": "bacterial growth inhibition with EDDHA chelator – absorbance 405 nm, dry powder, set 4, dose response (AID 624016)", "conditions": "P. aeruginosa + EDDHA, pyoverdine absorbance 405 nm, 24-30 h; at 50 µM (top of the series)", "how_it_was_run": "as §1", "values": [
      {"molecule": "CCCCC(C#N)c1ccccc1OC(F)(F)F", "note": "(configuration not stated)", "activity change, negative = inhibition": "-2.91% (inactive)"},
      {"molecule": "N#CC(c1ccc(C(F)(F)F)c(Cl)n1)c1ccccc1OC(F)(F)F", "note": "(configuration not stated)", "activity change, negative = inhibition": "-6.71% (inactive)"},
      {"molecule": "CCCCC(C#N)c1ccc(Cl)cc1Cl", "note": "(configuration not stated)", "activity change, negative = inhibition": "-5.19% (inactive)"},
      {"molecule": "CCCCC(C#N)c1ccc(Cl)cc1", "note": "(configuration not stated)", "activity change, negative = inhibition": "-0.817% (inactive)"},
      {"molecule": "N#CC(c1ccc(C(F)(F)F)cc1)c1cccc(Cl)n1", "note": "(configuration not stated)", "activity change, negative = inhibition": "-4.32% (inactive)"},
      {"molecule": "N#CC(c1ccc(Cl)cc1)c1ccc(C(F)(F)F)c(Cl)n1", "note": "(configuration not stated)", "activity change, negative = inhibition": "20.6% (inactive)"},
      {"molecule": "CCCCC(C#N)c1ccc(C(F)(F)F)cc1", "note": "(configuration not stated)", "activity change, negative = inhibition": "-3.25% (inactive)"},
      {"molecule": "CC(C#N)(c1ccc(Cl)cc1)c1ccc(C(F)(F)F)cn1", "note": "(configuration not stated)", "activity change, negative = inhibition": "-4.71% (inactive)"},
      {"molecule": "N#CC(c1ccc(Cl)cc1Cl)c1ncccc1Cl", "note": "(configuration not stated)", "activity change, negative = inhibition": "1.29% (inactive)"},
      {"molecule": "CCCC(C#N)c1ccc(Cl)cc1", "note": "(configuration not stated)", "activity change, negative = inhibition": "-8.71% (inactive)"},
      {"molecule": "N#Cc1ccc(C(C#N)c2ccc(Cl)cc2Cl)nc1", "note": "(configuration not stated)", "activity change, negative = inhibition": "-0.009% (inactive)"},
      {"molecule": "CC(C)CC(C#N)c1ccc(Cl)cc1", "note": "(configuration not stated)", "activity change, negative = inhibition": "-16.3% (inactive)"},
      {"molecule": "N#CC(c1ccc(C(F)(F)F)c(Cl)n1)c1ccc(Cl)cc1Cl", "note": "(configuration not stated)", "activity change, negative = inhibition": "15.9% (inactive)"},
      {"molecule": "N#CC(c1ccc(F)cc1)c1ccc(C(F)(F)F)c(Cl)n1", "note": "(configuration not stated)", "activity change, negative = inhibition": "-4.12% (inactive)"},
      {"molecule": "CCCCC(C#N)c1ccc(F)cc1", "note": "(configuration not stated)", "activity change, negative = inhibition": "-0.303% (inactive)"},
      {"molecule": "N#CC(c1ccc(C(F)(F)F)cc1)c1ccc(C(F)(F)F)c(Cl)n1", "note": "(configuration not stated)", "activity change, negative = inhibition": "2.24% (inactive)"},
      {"molecule": "N#Cc1cccc(C(C#N)c2ccc(Cl)cc2F)n1", "note": "(configuration not stated)", "activity change, negative = inhibition": "-15.5% (inactive)"},
      {"molecule": "CCCCC(C#N)c1ccc(Cl)cc1F", "note": "(configuration not stated)", "activity change, negative = inhibition": "5.25% (inactive)"},
      {"molecule": "N#CC(c1cccc(C(F)(F)F)n1)c1ccccc1OC(F)(F)F", "note": "(configuration not stated)", "activity change, negative = inhibition": "-7.92% (inactive)"},
      {"molecule": "N#CC(c1ccc(Cl)cc1)c1ccc(C(F)(F)F)cn1", "note": "(configuration not stated)", "activity change, negative = inhibition": "3.24% (inactive)"}
    ]},
    {"tested_on": "P. aeruginosa + EDDHA, pyoverdine absorbance 405 nm, 24-30 h", "assay": "bacterial growth inhibition with EDDHA chelator – absorbance 405 nm, dry powder, set 4, dose response (AID 624016)", "conditions": "not given", "how_it_was_run": "as §1", "values": [
      {"molecule": "N#CC(c1ccc(F)cc1)c1cccc(C(F)(F)F)n1", "note": "(configuration not stated)", "AC35": "28.9 µM"},
      {"molecule": "N#CC(c1ccc(Cl)cc1)c1ncccc1Cl", "note": "(configuration not stated)", "AC35": "10.7 µM"},
      {"molecule": "N#CC(c1cccc(Cl)n1)c1ccc(Cl)cc1F", "note": "(configuration not stated)", "AC35": "22.3 µM"},
      {"molecule": "N#CC(c1ccc(C(F)(F)F)cc1)c1cccc(C(F)(F)F)n1", "note": "(configuration not stated)", "AC35": "> 50 µM (inactive)"},
      {"molecule": "N#CC(c1cccc(C(F)(F)F)n1)c1ccc(Cl)cc1F", "note": "(configuration not stated)", "AC35": "15 µM"},
      {"molecule": "N#CC(c1ccc(Cl)cc1)c1cccc(C(F)(F)F)n1", "note": "(configuration not stated)", "AC35": "8.64 µM"}
    ]}
  ]
}
